Reference: the RNAGym collection of RNA variant scans (doi:10.1126/science.aae0568)
Fewer inactive variants are shown than the library holds.

B1: tRNA (parent)
chain: GUUCCGUUGGCGUAAUGGUAACGCGUCUCCCUCCUAAGGAGAAGACUGCGGGUUCGAGUCCCGUACGGAACG

Variants of: B1
Experiment: yeast fitness relative to wild type (ratio to wild type); higher = fitter; tRNA-Arg(CCU), competitive growth, 37 C, YPD
How it was run: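 Variants of the tRNA-Arg(CCU) gene, chemically synthesised with a 3% per-site mutation rate at 69 sites, were placed at the native genomic locus in Saccharomyces cerevisiae. The pooled strains were competed in YPD at 37°C for 24 hours in six parallel replicates. Gene amplicons from the start population and from each end population were read by 100-nucleotide paired-end sequencing. Darwinian fitness relative to wild type came from changes in genotype frequencies; genotypes needed ≥ 100 starting reads, and estimates < 0.5 were set to 0.5.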

First: C5A G17A G44C
Second: C5A C60G C66G A69G
The yeast fitness of the first is higher: 0.532 for the first, no more than 0.5 for the second.

C5A C33U C46A and C5A C33U C46G cannot be ordered by yeast fitness: no more than 0.5 for the first, no more than 0.5 for the second.

Going from C5A A20G A40G C49U to C5A C46U C49U, the yeast fitness rises from no more than 0.5 to 0.809.

Compared with C5A G63U, C5A G63A is lower in yeast fitness: 0.722 for the first, 0.683 for the second.

First: C5A C61G
Second: C5A U13G C24G C31A C62G U64A
The yeast fitness of the first is higher: 0.609 for the first, no more than 0.5 for the second.

Compared with C5A A37C C49A G68U, C5A G48C is higher in yeast fitness: no more than 0.5 for the first, 0.953 for the second.

Going from C5A C33A A40C G41A U59A U64A C66G to C5A G6C A15G A40G G67A, the yeast fitness falls from 0.584 to no more than 0.5.

First: C5A U26C
Second: C5A G23A C24U A36C
The yeast fitness of the first is higher: 0.954 for the first, no more than 0.5 for the second.

C5A C31A A37C C46U and C5A C22A A36U A40U cannot be ordered by yeast fitness: no more than 0.5 for the first, no more than 0.5 for the second.

Going from C5A C11G G41C to C5A A15U G25A U59C, the yeast fitness falls from 0.561 to no more than 0.5.

Compared with C5A C34G C49G A65G, C5A U19G C31G U53A is higher in yeast fitness: no more than 0.5 for the first, 0.775 for the second.

Compared with C5A C11A C34A A40U, C5A U7C A36G is lower in yeast fitness: 0.696 for the first, no more than 0.5 for the second.

First: C5A G48C A57G
Second: C5A G48C A57U
The yeast fitness of the first is higher: 0.557 for the first, no more than 0.5 for the second.

Going from C5A C11G G41C A57G to C5A C11U C49U, the yeast fitness falls from 0.554 to no more than 0.5.

Compared with C5A U26A G51C C61G, C5A U32C A36C G51A is higher in yeast fitness: no more than 0.5 for the first, 0.59 for the second.

C5A U16G C27U C29U A36U G41A C49U C66U and C5A C24G G63A cannot be ordered by yeast fitness: no more than 0.5 for the first, no more than 0.5 for the second.

C5A G10C U26C G52C and C5A G10A U35C C49A cannot be ordered by yeast fitness: no more than 0.5 for the first, no more than 0.5 for the second.

First: C5A C34U
Second: C5A U8G A37U G51A G52C U59C
The yeast fitness of the first is higher: 0.786 for the first, 0.639 for the second.

C5A A15U A69C and C5A G18A G52C cannot be ordered by yeast fitness: no more than 0.5 for the first, no more than 0.5 for the second.

C5A G38U C55A and C5A G51A C61A cannot be ordered by yeast fitness: no more than 0.5 for the first, no more than 0.5 for the second.

First: C5A C24U C62U
Second: C5A U19A G38C
The yeast fitness of the first is higher: 0.624 for the first, no more than 0.5 for the second.

C5A C11A C24U U26C C29U C31G and C5A C11U U13G C29G C33A U59A cannot be ordered by yeast fitness: no more than 0.5 for the first, no more than 0.5 for the second.

C5A U28G C66U and C5A G18C G50A cannot be ordered by yeast fitness: no more than 0.5 for the first, no more than 0.5 for the second.

Compared with C5A A21G C22G C27A C33U A40U C55G, C5A G50C is higher in yeast fitness: no more than 0.5 for the first, 0.626 for the second.

C5A U16C C30A A45U G50C G63A and C5A C11G A45C cannot be ordered by yeast fitness: no more than 0.5 for the first, no more than 0.5 for the second.

Compared with C5A U13A U32C U35A U59C A70U, C5A C31U U35C C49G is lower in yeast fitness: 0.547 for the first, no more than 0.5 for the second.

Going from C5A U28G C30G A40C A42U to C5A G39A, the yeast fitness rises from no more than 0.5 to 0.83.

C5A C30G A36G A57U A65U and C5A C24G C34G cannot be ordered by yeast fitness: no more than 0.5 for the first, no more than 0.5 for the second.

Going from C5A A20G U32G A43C A45U to C5A U19C C34G C55A U64G A69C, the yeast fitness rises from no more than 0.5 to 0.598.

C5A U7C A65C and C5A C33U G39C C55A G67C cannot be ordered by yeast fitness: no more than 0.5 for the first, no more than 0.5 for the second.

Going from C5A C49U to C5A C49G, the yeast fitness falls from 0.848 to 0.704.

C5A C31G G56C G58C and C5A C22G C27G A36U A40C C66U cannot be ordered by yeast fitness: no more than 0.5 for the first, no more than 0.5 for the second.

First: C5A G38A U47C
Second: C5A G12C G18C C30A C31G U54G A65G
The yeast fitness of the first is higher: 0.599 for the first, no more than 0.5 for the second.

Compared with C5A U7C U19A G38C A42G, C5A C11G G41C G68U is higher in yeast fitness: no more than 0.5 for the first, 0.524 for the second.

First: C5A G58C A70C
Second: C5A G51A
The yeast fitness of the first is lower: 0.644 for the first, 0.71 for the second.

First: C5A U16C C22U G63A
Second: C5A G50C U64C
The yeast fitness of the first is lower: 0.553 for the first, 0.73 for the second.

Compared with C5A C11G C62G, C5A U13A U35A U59C A70U is higher in yeast fitness: no more than 0.5 for the first, 0.58 for the second.

First: C5A G41C
Second: C5A C33U C46G C66G G67A A69C
The yeast fitness of the first is higher: 0.779 for the first, no more than 0.5 for the second.

C5A C34U C55A and C5A U26G C60G C61U cannot be ordered by yeast fitness: no more than 0.5 for the first, no more than 0.5 for the second.

Going from C5A C33U A36G to C5A U13C C29U G56C, the yeast fitness falls from 0.532 to no more than 0.5.

C5A U26A A43U A65U and C5A A42C U47A C49A G51U C61U G68A cannot be ordered by yeast fitness: no more than 0.5 for the first, no more than 0.5 for the second.

Compared with C5A G17C A43U U59A, C5A G41A G56C A65C is lower in yeast fitness: 0.609 for the first, no more than 0.5 for the second.

Compared with C5A C27U A36U, C5A A37C G38C C55U is higher in yeast fitness: no more than 0.5 for the first, 0.598 for the second.

C5A G17A A40G C46A and C5A C33G C34A A40C G67A cannot be ordered by yeast fitness: no more than 0.5 for the first, no more than 0.5 for the second.

Going from C5A G17C A43U to C5A C24G C31G G51C U59G, the yeast fitness falls from 0.543 to no more than 0.5.

C5A G6C G63A and C5A A21C U54C cannot be ordered by yeast fitness: no more than 0.5 for the first, no more than 0.5 for the second.

First: C5A U28A C31U G51C
Second: C5A C24G C31G
The yeast fitness of the first is lower: no more than 0.5 for the first, 0.555 for the second.

Compared with C5A G9C A36U U54A C55U, C5A G12C G18C C30A C31G U54G is higher in yeast fitness: no more than 0.5 for the first, 0.605 for the second.

Going from C5A C29A C30G C55U C61G A65C to C5A U26C G41C A43U A57G, the yeast fitness falls from 0.554 to no more than 0.5.

First: C5A A20U G23A C66U
Second: C5A A57U
The yeast fitness of the first is lower: no more than 0.5 for the first, 0.669 for the second.

Compared with C5A C31U, C5A C31A is higher in yeast fitness: 0.885 for the first, 0.971 for the second.

Going from C5A C31G to C5A A21C C24A A70U, the yeast fitness falls from 0.889 to no more than 0.5.

Going from C5A C30A A70U to C5A C55U A65G, the yeast fitness falls from 0.742 to 0.583.

First: C5A C61G A70G
Second: C5A U7A A36C G38C C55U C62A
The yeast fitness of the first is higher: 0.585 for the first, no more than 0.5 for the second.

C5A U16A G39A A45G G50A and C5A G9C A40G cannot be ordered by yeast fitness: no more than 0.5 for the first, no more than 0.5 for the second.

Compared with C5A C22G C49G G68C, C5A U7A A21G G67C is lower in yeast fitness: 0.578 for the first, 0.541 for the second.

Going from C5A A15U C24A G25A U47C G52C to C5A C29G G56C U59A, the yeast fitness rises from no more than 0.5 to 0.717.

C5A G12A U35C G44A G48C C55G A69U and C5A C34U C49A G52A cannot be ordered by yeast fitness: no more than 0.5 for the first, no more than 0.5 for the second.

C5A G17A C46A C55G and C5A U26A A42C cannot be ordered by yeast fitness: no more than 0.5 for the first, no more than 0.5 for the second.

C5A C11G G25A C61A and C5A G23C G41C G50C cannot be ordered by yeast fitness: no more than 0.5 for the first, no more than 0.5 for the second.

C5A A15U C31G G39A A57U C60A and C5A G10A A21C C24A A65C cannot be ordered by yeast fitness: no more than 0.5 for the first, no more than 0.5 for the second.

First: C5A C30U G41C
Second: C5A A21U C55A
The yeast fitness of the first is lower: no more than 0.5 for the first, 0.572 for the second.

C5A U8C U13C G18A C31G C46U and C5A U7A G39A C60U C62A cannot be ordered by yeast fitness: no more than 0.5 for the first, no more than 0.5 for the second.

C5A U7A A21G C61G C66G and C5A C30A G51A cannot be ordered by yeast fitness: no more than 0.5 for the first, no more than 0.5 for the second.

Compared with C5A A20U C31U C61U U64A, C5A G6C C30G A42G is higher in yeast fitness: no more than 0.5 for the first, 0.606 for the second.

C5A G12C C34U and C5A C11G C30G A36U C60A cannot be ordered by yeast fitness: no more than 0.5 for the first, no more than 0.5 for the second.

Going from C5A U16A C22G A37U to C5A C31G U54C, the yeast fitness falls from 0.717 to 0.588.

Compared with C5A C30A U64C, C5A C46G C49U is higher in yeast fitness: 0.547 for the first, 0.727 for the second.

C5A C11U C31G A70U and C5A C31U G48C C55A A69C cannot be ordered by yeast fitness: no more than 0.5 for the first, no more than 0.5 for the second.

C5A C22A A40G C60A and C5A C22G C29A A43U G68A cannot be ordered by yeast fitness: no more than 0.5 for the first, no more than 0.5 for the second.

C5A C22A C27G A43U C60A and C5A A20C C22A C24U C31U G67A cannot be ordered by yeast fitness: no more than 0.5 for the first, no more than 0.5 for the second.

Compared with C5A C22U C49U G50C, C5A G18A is higher in yeast fitness: no more than 0.5 for the first, 0.818 for the second.

First: C5A G41A A42C G50C A70G
Second: C5A G17A C55U
The yeast fitness of the first is higher: 0.502 for the first, no more than 0.5 for the second.

Compared with C5A G39C C46A C60G, C5A C22G C29A G67A is higher in yeast fitness: no more than 0.5 for the first, 0.531 for the second.

Going from C5A U13A A45C to C5A G52A, the yeast fitness rises from 0.576 to 0.641.

First: C5A G52C
Second: C5A C55A A69C
The yeast fitness of the first is higher: 0.567 for the first, no more than 0.5 for the second.

First: C5A G18A G52A C55G
Second: C5A G39A C60U C62A
The yeast fitness of the first is lower: 0.526 for the first, 0.557 for the second.

Compared with C5A C27G C33A A40U G48C U54A, C5A G9A G41A U53C U64A is lower in yeast fitness: 0.506 for the first, no more than 0.5 for the second.

Compared with C5A G9C G38C G63C C66U, C5A U16C C22U is higher in yeast fitness: no more than 0.5 for the first, 0.612 for the second.

Going from C5A U8C A21G to C5A C34G C66U, the yeast fitness falls from 0.53 to no more than 0.5.

Compared with C5A C22G G25A, C5A C55G is higher in yeast fitness: no more than 0.5 for the first, 0.618 for the second.

Compared with C5A G39A C49U, C5A U13A C30U A45C is lower in yeast fitness: 0.541 for the first, no more than 0.5 for the second.

Compared with C5A G41A A57C C62A, C5A U8A C46G is lower in yeast fitness: 0.54 for the first, no more than 0.5 for the second.

C5A A57G C60G gave a yeast fitness of no more than 0.5.
